Measurements: ChEMBL document CHEMBL4196021, “Targeting G-quadruplex DNA structures in the telomere and oncogene promoter regions by benzimidazole‒carbazole ligands” (Eur J Med Chem, 2018)
The source made the active and inactive calls. No cut-off for these calls is given here.

Legend:
Quadruplex DNA [1] = test: Displacement of thiazole orange from human c-Kit2 G-quadruplex DNA after 5 mins in presence of KCl by fluorescence assay; format: nucleic-acid assay
Outline: (§1)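 Thiazole orange displacement from a G4 DNA–TO complex (1 µM TO + 0.5 µM G4 DNA) in 10 mM Tris-HCl pH 7.4, 100 mM KCl, 0.1 mM EDTA. Ligand was added in increasing steps, with 5 min incubation each. Fluorescence read at ex 501/em 531 nm; % displacement = 100 − (Ft/F0 × 100). DC50 is the ligand concentration giving 50% displacement, read from plots; average of two independent experiments.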

Quadruplex DNA [2] = test: Displacement of thiazole orange from human c-Myc G-quadruplex DNA after 5 mins in presence of KCl by fluorescence assay; format: nucleic-acid assay; outline: as §1
Calf thymus DNA = test: Displacement of thiazole orange from calf thymus duplex DNA after 5 mins in presence of KCl by fluorescence assay; format: nucleic-acid assay, Bos taurus
Quadruplex DNA [3] = test: Displacement of thiazole orange from human telomeric G-quadruplex DNA after 5 mins in presence of KCl by fluorescence assay; format: nucleic-acid assay; outline: as §1
Quadruplex DNA [4] = test: Displacement of thiazole orange from human c-Kit1 G-quadruplex DNA after 5 mins in presence of KCl by fluorescence assay; format: nucleic-acid assay; outline: as §1
Quadruplex DNA [5] = test: Displacement of thiazole orange from human VEGF G-quadruplex DNA after 5 mins in presence of KCl by fluorescence assay; format: nucleic-acid assay; outline: as §1
Quadruplex DNA [6] = test: Displacement of thiazole orange from human Bcl2 G-quadruplex DNA after 5 mins in presence of KCl by fluorescence assay; format: nucleic-acid assay; outline: as §1
Quadruplex DNA [7] = test: Binding affinity to human c-Kit2 G-quadruplex DNA assessed as change in melting temperature in presence of KCl by CD spectroscopic method; format: nucleic-acid assay
Outline: (§2)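 CD melting of 5 µM G4 DNA in 10 mM Tris-HCl pH 7.4, 25 mM KCl, 0.1 mM EDTA. Ligand was present during folding (heating, slow cooling). Spectra 200–400 nm over 20–96 °C in 2 °C steps, buffer blank subtracted. Tm was taken from normalized ellipticity at the positive maximum (262 nm for promoter G4s). ΔTm = ligand-bound minus DNA alone; average of two independent experiments.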

Quadruplex DNA [8] = test: Binding affinity to human VEGF G-quadruplex DNA assessed as stabilization of parallel stranded topology after 5 mins in presence of KCl by CD spectroscopic method; format: nucleic-acid assay
Outline: (§3)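 CD spectra of 5 µM G4 DNA in 10 mM Tris-HCl pH 7.4, 100 mM KCl, 0.1 mM EDTA, with or without ligand. Mixtures were heated 95 °C for 5 min and slowly cooled to room temperature. Recorded 200–400 nm at 25 °C, 100 nm/min, 2 s response, 1 cm cell; average of three scans.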

Quadruplex DNA [9] = test: Binding affinity to human c-Kit2 G-quadruplex DNA at 0.6 uM after 5 mins in presence of KCl by fluorescence spectroscopic method; format: nucleic-acid assay
Outline: (§4)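 Fluorescence titration at 25 °C with 0.6 µM ligand in 10 mM Tris-HCl pH 7.4, 100 mM KCl, 0.1 mM EDTA. Preformed G4 DNA was added stepwise, with 5 min incubation before each spectrum. Excitation 330 nm; emission 350–550 nm, slit 5 nm.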

Quadruplex DNA [10] = test: Induction of conformational changes in human telomeric G-quadruplex DNA assessed as inversion from potassium ion stabilized hybrid type mixed parallel/antiparallel G-quadruplex to stable telomere parallel-stranded G-quadruplex after 5 mins in presence of KCl by CD spectroscopic method; format: nucleic-acid assay; outline: as §3
Quadruplex DNA [11] = test: Induction of conformational changes in human Bcl2 G-quadruplex DNA assessed as inversion from potassium ion stabilized hybrid type mixed parallel/antiparallel G-quadruplex to stable telomere parallel-stranded G-quadruplex after 5 mins in presence of KCl by CD spectroscopic method; format: nucleic-acid assay; outline: as §3
Quadruplex DNA [12] = test: Binding affinity to human c-Myc G-quadruplex DNA at 0.6 uM after 5 mins in presence of KCl by fluorescence spectroscopic method; format: nucleic-acid assay; outline: as §4
Quadruplex DNA [13] = test: Binding affinity to human c-Kit1 G-quadruplex DNA assessed as stabilization of parallel stranded topology after 5 mins in presence of KCl by CD spectroscopic method; format: nucleic-acid assay; outline: as §3
Quadruplex DNA [14] = test: Binding affinity to human VEGF G-quadruplex DNA assessed as change in melting temperature in presence of KCl by CD spectroscopic method; format: nucleic-acid assay; outline: as §2
Quadruplex DNA [15] = test: Binding affinity to human telomeric G-quadruplex DNA at 0.6 uM after 5 mins in presence of KCl by fluorescence spectroscopic method; format: nucleic-acid assay; outline: as §4
Quadruplex DNA [16] = test: Binding affinity to human VEGF G-quadruplex DNA at 0.6 uM after 5 mins in presence of KCl by fluorescence spectroscopic method; format: nucleic-acid assay; outline: as §4
Quadruplex DNA [17] = test: Binding affinity to human c-Kit2 G-quadruplex DNA assessed as stabilization of parallel stranded topology after 5 mins in presence of KCl by CD spectroscopic method; format: nucleic-acid assay; outline: as §3
Quadruplex DNA [18] = test: Binding affinity to human c-Kit1 G-quadruplex DNA assessed as change in melting temperature in presence of KCl by CD spectroscopic method; format: nucleic-acid assay; outline: as §2
Quadruplex DNA [19] = test: Binding affinity to human telomeric G-quadruplex DNA assessed as change in melting temperature in presence of KCl by CD spectroscopic method; format: nucleic-acid assay; outline: as §2
Quadruplex DNA [20] = test: Binding affinity to human c-Myc G-quadruplex DNA assessed as stabilization of parallel stranded topology after 5 mins in presence of KCl by CD spectroscopic method; format: nucleic-acid assay; outline: as §3
Quadruplex DNA [21] = test: Binding affinity to human Bcl2 G-quadruplex DNA at 0.6 uM after 5 mins in presence of KCl by fluorescence spectroscopic method; format: nucleic-acid assay; outline: as §4
Quadruplex DNA [22] = test: Binding affinity to human Bcl2 G-quadruplex DNA assessed as change in melting temperature in presence of KCl by CD spectroscopic method; format: nucleic-acid assay; outline: as §2
Quadruplex DNA [23] = test: Binding affinity to human c-Myc G-quadruplex DNA assessed as change in melting temperature in presence of KCl by CD spectroscopic method; format: nucleic-acid assay; outline: as §2
Quadruplex DNA [24] = test: Binding affinity to human c-Kit1 G-quadruplex DNA at 0.6 uM after 5 mins in presence of KCl by fluorescence spectroscopic method; format: nucleic-acid assay; outline: as §4
Quadruplex DNA [25] = test: Binding affinity to human 77-mer c-Myc G-quadruplex DNA assessed as inhibition of Taq DNA polymerase-mediated DNA synthesis by measuring generation of premature chain termination products using 32P-labeled primer after 30 mins by polymerase stop assay; format: nucleic-acid assay
Outline: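 Template of 10 nM single-stranded 77-mer c-MYC with the G-quadruplex-forming sequence, annealed to 32P-labeled plus cold primer (15 nM) in Tris-HCl pH 7.4 with 5 mM KCl. Annealing was 95 °C for 5 min then slow cooling, with ligand added before annealing. Extension with Taq polymerase (5 mM MgCl2, 0.5 mM DTT, 0.2 mM dNTPs) ran 30 min at 48 or 40 °C. Products were resolved on 15% urea denaturing PAGE and read by phosphorimaging.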

SMILES	DC50 (Quadruplex DNA [1])	DC50 (Quadruplex DNA [2])	DC50 (Calf thymus DNA)	DC50 (Quadruplex DNA [3])	DC50 (Quadruplex DNA [4])	DC50 (Quadruplex DNA [5])	DC50 (Quadruplex DNA [6])	ΔTm (Quadruplex DNA [7])	Activity (Quadruplex DNA [8])	Activity (Quadruplex DNA [9])	Activity (Quadruplex DNA [10])	Activity (Quadruplex DNA [11])	Activity (Quadruplex DNA [12])	Activity (Quadruplex DNA [13])	ΔTm (Quadruplex DNA [14])	Activity (Quadruplex DNA [15])	ΔTm (Quadruplex DNA [18])	ΔTm (Quadruplex DNA [19])	ΔTm (Quadruplex DNA [22])	ΔTm (Quadruplex DNA [23])	other results
C[n+]1ccc(-c2c3nc(c(-c4cc[n+](C)cc4)c4ccc([nH]4)c(-c4cc[n+](C)cc4)c4nc(c(-c5cc[n+](C)cc5)c5ccc2[nH]5)C=C4)C=C3)cc1	0.35 µM	0.38 µM	0.87 µM	0.47 µM	0.32 µM	0.31 µM	0.43 µM														
CN1CCN(CCCCn2c3ccc(-c4nc5cc(N6CCN(CCO)CC6)ccc5[nH]4)cc3c3cc(-c4nc5cc(N6CCN(CCO)CC6)ccc5[nH]4)ccc32)CC1	0.66 µM	0.98 µM	6.49 µM	1.15 µM	0.88 µM	0.75 µM	1.44 µM	22 °C	Active	Active	Active	Active	Active	Active	14.2 °C	Active	25.9 °C	21.2 °C	9.5 °C	8.86 °C	Activity (Quadruplex DNA [16]): Active; Activity (Quadruplex DNA [17]): Active; Activity (Quadruplex DNA [20]): Active; Activity (Quadruplex DNA [21]): Active; Activity (Quadruplex DNA [24]): Active
CCn1c2ccc(-c3nc4ccc(N5CCN(CCO)CC5)cc4[nH]3)cc2c2cc(-c3nc4ccc(N5CCN(CCO)CC5)cc4[nH]3)ccc21	1.34 µM	1.63 µM	5.28 µM	2.79 µM	1.62 µM	1.42 µM	2.86 µM	17 °C	Active	Active	Active	Active	Active	Active	12.8 °C	Active	13.2 °C	9.74 °C	6.53 °C	8.63 °C	Activity (Quadruplex DNA [25]): Dose-dependent effect; Activity (Quadruplex DNA [16]): Active; Activity (Quadruplex DNA [17]): Active; Activity (Quadruplex DNA [20]): Active; Activity (Quadruplex DNA [21]): Active; Activity (Quadruplex DNA [24]): Active
CN1CCN(CCCCn2c3ccc(-c4nc5cc(N6CCOCC6)ccc5[nH]4)cc3c3cc(-c4nc5cc(N6CCOCC6)ccc5[nH]4)ccc32)CC1	0.74 µM	0.85 µM	5.52 µM	1.3 µM	0.98 µM	0.63 µM	1.29 µM	16.6 °C	Active	Active	inactive	inactive	Active	Active	14.2 °C	Active	12.2 °C	16.9 °C	5.54 °C	8.65 °C	Activity (Quadruplex DNA [16]): Active; Activity (Quadruplex DNA [17]): Active; Activity (Quadruplex DNA [20]): Active; Activity (Quadruplex DNA [21]): Active; Activity (Quadruplex DNA [24]): Active
C[n+]1ccc(-c2c3nc(c(-c4cc[n+](C)cc4)c4ccc([nH]4)c(-c4cc[n+](C)cc4)c4ccc([nH]4)c(-c4cc[n+](C)cc4)c4nc2C=C4)C=C3)cc1								15.5 °C							12.3 °C		15.1 °C	15.6 °C	14.3 °C	11 °C	
C[N+]1(CCCCN2CCOCC2)CCN(CCCCn2c3ccc(-c4nc5ccc(N6CCOCC6)cc5[nH]4)cc3c3cc(-c4nc5ccc(N6CCOCC6)cc5[nH]4)ccc32)CC1	> 3 µM	> 3 µM	> 10 µM	> 3 µM	> 3 µM	> 3 µM	> 3 µM	7.53 °C	Active	Active	inactive	inactive	Active	Active	4.35 °C	Active	3.58 °C	7.14 °C	3.26 °C	4.95 °C	Activity (Quadruplex DNA [16]): Active; Activity (Quadruplex DNA [17]): Active; Activity (Quadruplex DNA [20]): Active; Activity (Quadruplex DNA [21]): Active; Activity (Quadruplex DNA [24]): Active
